Activity calls are given as the source filed them. The rule behind the calls is not given here.
What was measured:
[1] = system: 3T3-L1; assay: Increase in PPARgamma mRNA expression mouse 3T3L1 cells at 10 uM after 24 hrs by SYBR Green-based expression analysis relative to control; assay type: functional
[2] = system: 3T3-L1; assay: Increase in Glut-4 mRNA expression mouse 3T3L1 cells at 10 uM after 24 hrs by SYBR Green-based expression analysis relative to control; assay type: functional
[3] = system: 3T3-L1; assay: Increase in PPARalpha mRNA expression mouse 3T3L1 cells at 10 uM after 24 hrs by SYBR Green-based expression analysis relative to control; assay type: functional, cell-based
[4] = system: Rattus norvegicus; assay: Antidiabetic activity in streptozotocin-nicotinamide-induced NIDDM Wistar rat model assessed as reduction in blood glucose level at 50 mg/kg administered intragastrically measured at 1 hr post dose relative to control; assay type: functional; design: scale not given: the % may be the effect or the level left; details: route intragastric
Method in brief: (§1)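 Streptozotocin–nicotinamide-induced diabetic rats received one intragastric dose (test agent 50 mg/Kg; glibenclamide 5 mg/Kg as hypoglycemic control). Blood glucose was sampled at 0, 1, 3, 5 and 7 h after dosing. Change was expressed as percentage variation of glycemia from zero hour, negative meaning a decrease. Values are mean ± SEM (n = 6), compared with a control group.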

[5] = system: Rattus norvegicus; assay: Antidiabetic activity in streptozotocin-nicotinamide-induced NIDDM Wistar rat model assessed as reduction in blood glucose level at 50 mg/kg administered intragastrically measured at 7 hrs post dose relative to control; assay type: functional; design: scale not given: the % may be the effect or the level left; details: route intragastric; method in brief: as §1
[6] = system: Rattus norvegicus; assay: Antidiabetic activity in streptozotocin-nicotinamide-induced NIDDM Wistar rat model assessed as reduction in blood glucose level at 50 mg/kg administered intragastrically measured at 5 hrs post dose relative to control; assay type: functional; design: scale not given: the % may be the effect or the level left; details: route intragastric; method in brief: as §1
[7] = system: Rattus norvegicus; assay: Antidiabetic activity in streptozotocin-nicotinamide-induced NIDDM Wistar rat model assessed as reduction in blood glucose level at 50 mg/kg administered intragastrically measured at 3 hrs post dose relative to control; assay type: functional; design: scale not given: the % may be the effect or the level left; details: route intragastric; method in brief: as §1
[8] = system: Rattus norvegicus; assay: Antidiabetic activity in streptozotocin-nicotinamide-induced NIDDM Wistar rat model assessed as reduction in blood glucose level at 5 mg/kg administered intragastrically measured at 7 hrs post dose relative to control; assay type: functional; design: scale not given: the % may be the effect or the level left; details: route intragastric; method in brief: as §1
[9] = system: Rattus norvegicus; assay: Antidiabetic activity in streptozotocin-nicotinamide-induced NIDDM Wistar rat model assessed as reduction in blood glucose level at 5 mg/kg administered intragastrically measured at 3 hrs post dose relative to control; assay type: functional; design: scale not given: the % may be the effect or the level left; details: route intragastric; method in brief: as §1
[10] = system: Rattus norvegicus; assay: Antidiabetic activity in streptozotocin-nicotinamide-induced NIDDM Wistar rat model assessed as reduction in blood glucose level at 5 mg/kg administered intragastrically measured at 5 hrs post dose relative to control; assay type: functional; design: scale not given: the % may be the effect or the level left; details: route intragastric; method in brief: as §1
[11] = system: Rattus norvegicus; assay: Antidiabetic activity in streptozotocin-nicotinamide-induced NIDDM Wistar rat model assessed as reduction in blood glucose level at 5 mg/kg administered intragastrically measured at 1 hr post dose relative to control; assay type: functional; design: scale not given: the % may be the effect or the level left; details: route intragastric; method in brief: as §1

SMILES | fold change (FC) [1] | fold change (FC) [2] | Activity [3] | Activity [4] [%] | Activity [5] [%] | Activity [6] [%] | Activity [7] [%] | Activity [8] [%] | Activity [9] [%] | Activity [10] [%] | Activity [11] [%]
O=C(O)COc1ccc(NC(=O)COc2ccc(/C=C3\SC(=O)NC3=O)cc2)cc1 | 2 | 2 | inactive | – | – | – | – | – | – | – | –
CCOC(=O)COc1ccc(NC(=O)COc2ccc(/C=C3\SC(=O)NC3=O)cc2)cc1 | 2 | 2 | inactive | 4.4 | 31 | 36.7 | 20.5 | – | – | – | –
COc1ccc(Cl)cc1C(=O)NCCc1ccc(S(=O)(=O)NC(=O)NC2CCCCC2)cc1 [GLYBURIDE] | – | – | – | – | – | – | – | 43.6 | 36.3 | 37.5 | 20.5

Reference: ChEMBL document CHEMBL3351797, “Synthesis, in vitro and in silico studies of a PPARγ and GLUT-4 modulator with hypoglycemic effect” (2014)
